Test results taken from ChEMBL document CHEMBL3272089, “Synthesis and antitumor activity of dihydro-5-azacytidine, a hydrolytically stable analogue of 5-azacytidine” (J Med Chem, 1977).
Calls of active or inactive are those of the source. No cut-off for these calls is given here.

Key:
L1210 [1] = test: Antitumor activity against mouse L1210 cells allografted in ip dosed mouse assessed as increase in life span at MNTD administered qd on day 1, 5 and 9 post tumor implantation relative to control; type: functional
Outline: (§1)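 L1210 implanted ip in mice. Compound given ip in 0.9% saline on the listed schedule across a dose-response range. % ILS reported at the highest nontoxic dose, or at the dose giving maximal ILS for active compounds. Test minus control body-weight change on day 5 at the highest nontoxic dose.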

L1210 [2] = test: Antitumor activity against mouse L1210 cells allografted in ip dosed mouse assessed as change in body weight at MNTD administered qd on day 1, 5 and 9 post tumor implantation measured on day 5 relative to control; type: functional
Outline: (§2)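 Doses were given ip in 0.9% saline after ip L1210 implantation, as a dose–response series. The reading is the difference in average body weight change (g) between test (T) and control (C) groups, measured on day 5 at the highest nontoxic dose tested.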

L1210 [3] = test: Cytotoxicity against mouse L1210 cells assessed as cessation of growth in presence of cytidine; type: functional, cell-based
L1210 [4] = test: Cytotoxicity against mouse L1210 cells assessed as cessation of growth in presence of uridine; type: functional, cell-based
L1210 [5] = test: Cytotoxicity against mouse L1210 cells assessed as cessation of growth; type: functional, cell-based
L1210 [6] = test: Antitumor activity against mouse L1210 cells allografted in ip dosed mouse assessed as increase in life span at MNTD administered qd from day 1 to day 9 post tumor implantation relative to control; type: functional; outline: as §1
L1210 [7] = test: Antitumor activity against mouse L1210 cells allografted in ip dosed mouse assessed as change in body weight at MNTD administered qd from day 1 to day 9 post tumor implantation measured on day 5 relative to control; type: functional; outline: as §2

| Compound | ILS (L1210 [1]) [%] | Activity (L1210 [2]) [g] | also measured |
| --- | --- | --- | --- |
| NC1=NC(=O)N([C@@H]2O[C@H](CO)[C@H]3O[B-]4(O[C@H]32)O[C@@H]2[C@H](O4)[C@@H](CO)O[C@H]2N2CNC(N)=NC2=O)CN1.[Na+] (stereo partly specified) | 80 | -1.5 | – |
| Cl.NC1=NC(=O)NCN1 | 0 | 1 | – |
| NC1=NC(=O)N([C@@H]2O[C@H](CO)[C@@H](O)[C@H]2O)CN1 [listing 1 of 2 here] | – | – | Activity (L1210 [3]): inactive; Activity (L1210 [4]): inactive; Activity (L1210 [5]): Active |
| NC1=NC(=O)N([C@@H]2O[C@H](CO)[C@@H](O)[C@H]2O)CN1 [listing 2 of 2 here] | – | – | ILS (L1210 [6]): 86%; Activity (L1210 [7]): -3.2 g |
| NC(N)=NC(=O)N[C@@H]1O[C@H](CO)[C@@H](O)[C@H]1O | 0 | -2.2 | – |
